CAL PDZ FP-1 – untagged CAL PDZ binding inhibitors, primary screen, biochemical, fluorescence polarization, HTS | purified CAL PDZ, TMR-peptide fluorescence polarization, 1 h | Golgi-associated PDZ and coiled-coil motif-containing protein (Homo sapiens), Q9HD26 | 300,000 tested, 0.92% active | inhibition, % at 24.9 µM | AID 602252, 2012;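 active = mean inhibition of at least 30% with at least half of replicates also reaching 30%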;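 note: 0% = DMSO neutral control and 100% = excess unlabeled competitor peptide PRC23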
CaV13 ICDI inh – Disruptors of the CACNA1D IQ motif to Ca2+-dependent inactivation inhibitor domain association, primary screening, Förster resonance energy transfer in intact living …; AID 743397; HEK cells, CFP/YFP FRET ICDI-IQ, plate reader, 10 min; percent FRET-ratio fall versus neutral wells; 340,000 tested, 0.098% active; inhibition, % at 12.3 µM;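 active = mean replicate inhibition of at least 30% and at least 1% of replicates passing that level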;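 note: 0% = median of the neutral control wells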
CAL PDZ FP-2 – CAL PDZ peptide-binding inhibitors, primary screen, biochemical, fluorescence polarization, Cer-tagged CAL PDZ, HTS | inhibition, % at 20 µM | Golgi-associated PDZ and coiled-coil motif-containing protein (Homo sapiens), Q9HD26 | 330,000 tested, 0.02% active | AID 504414, 2011 | purified CAL PDZ, TMR-peptide fluorescence polarization, 1 h;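 active = highest replicate inhibition of at least 40%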;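 note: plate controls were DMSO neutral control wells for no effect and unlabeled competitor peptide control wells for full effect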
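Control set: unlabelled peptide and DMSO controls / Material: purified CerCALP PDZ construct / Timing: 1 h incubation at room temperature before polarization reading / Doses: 20 µM, one dose / Detection: fluorescence polarization (mP)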
ARNT-TACC3 inh – disruptors of ARNT/TACC3 protein interaction, primary screen, biochemical, AlphaScreen, single concentration | inhibition, % at 9.99 µM | AID 623870, 2012 | Transforming acidic coiled-coil-containing protein 3 (Homo sapiens), Q9Y6A5 | AlphaScreen His-ARNT PAS-B/GST-TACC3 binding, luminescence; TACC3 fragment carries E629A point mutation | 390,000 tested, 0.66% active;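 active = mean inhibition of replicates at least 50% and at least half of replicates each reaching 50%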;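 note: 0% = complete ARNT plus TACC3 wells and 100% = ARNT alone without TACC3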
* = called active by the depositor; nt = no result shown; + = active, no number. Most compounds without a hit are left out; they make up all but 1.2% or so of the library.

SMILES	CAL PDZ FP-1	CaV13 ICDI inh	CAL PDZ FP-2	ARNT-TACC3 inh
COc1ccc(-n2nc(C(=O)NCC(=O)N3CCN(c4ccccn4)CC3)c3ccccc3c2=O)c(OC)c1	43*	-2	-2	-1
CC(=O)NC(c1ccco1)c1ccc2cccnc2c1O (stereo not drawn)	-5	nt	0	63*
O=C(CSCc1ccc(Cl)cc1)NN=C1CCCC1	72*	-3	0	-2
COc1ccc(-c2ccc3c(c2)O[C@@H](CN(C)C)[C@H](C)CN([C@@H](C)CO)S3(=O)=O)cc1	nt	nt	nt	-1
COc1cccc(S(=O)(=O)N[C@@H]2C=C[C@H](CC(=O)NC3Cc4ccccc4C3)O[C@H]2CO)c1	nt	nt	nt	-6
CC(CCc1ccccn1)C(=O)C(C)CCc1ccccn1 (stereo not drawn)	81*	-6	-1	-5
O=C(NC[C@H]1[C@H](c2ccccc2)[C@@H](CO)N1Cc1ccccn1)C1CC1	nt	nt	nt	12
O=[N+]([O-])c1ccc(/C=N/N/C(=N/c2ccccn2)c2ccccn2)cc1	8	-9	-2	16
Cc1ccc(C(=O)N/C(=C\c2cccs2)C(=O)NCCCn2ccnc2)cc1	0	-4	-1	2
COC(=O)c1ccc(CSc2ccc3nnc(-c4ccccn4)n3n2)o1	-2	-5	-1	58*
CCOc1ccc(Nc2ncnc(N)n2)cc1	-3	-7	-1	2
CCCCc1c(O)nc(SCC(=O)N2CCCCC2)n(-c2ccccc2C)c1=O	54*	-9	-1	-6
CCOC(=O)c1c2ccc(OCC(=O)NN)cc2n2ccccc12	3	+	-3	-7
COc1ccc(NC(=O)C2CCC(CNS(=O)(=O)c3cccs3)CC2)cc1OC (stereo not drawn)	0	-5	0	-2
CCCN1CCN(CCCNC(=O)CN2C(=O)C(CC)Oc3ccccc32)CC1 (stereo not drawn)	-1	-7	-3	-7
O=C(N/N=C/c1ccccc1O)c1ccncc1	2	-5	-1	66*
NC(=S)NNC(=O)c1ccccc1Cl	34*	-4	-1	-6
COc1ccccc1C(=O)Nc1ccc(Br)c2cccnc12	2	-1	0	-3
O=c1nc(N/N=C/c2ccccn2)cn[nH]1	1	4	-1	64*
CN1CCN(CCC(=O)N/N=C/c2cc([N+](=O)[O-])ccc2O)CC1	0	-6	-2	75*
COc1cccc(C2(O)CCN(C(=O)C(C)C)CC2)c1	60*	-4	-1	-5
CCn1cc(/C=C(\NC(=O)c2ccc(OC)cc2)C(=O)N2CCN(C)CC2)c2ccccc21	-2	-3	0	48*
COCCCNC(=O)C[C@H]1C[C@H](C(=O)N2CCCCC2)[C@@]2(C)c3[nH]c4cc(-c5ccco5)ccc4c3CCN2C1=O	1	-6	0	2
CC(=O)NC(c1cc(F)c2cccnc2c1O)C1CC1 (stereo not drawn)	-2	-7	2	40*
Cc1nc2c3cc(Cl)ccc3n(CCN3CCOCC3)c2s1	47*	-3	0	-3
SMILES	CAL PDZ FP-1	CaV13 ICDI inh	CAL PDZ FP-2	ARNT-TACC3 inh
O=C(CN1CCN(C(=O)c2ccco2)CC1)Nc1ccc(F)cc1F	89*	-4	0	-4
COc1ccc(C(=O)C2CCCN(C(=O)c3c4c(nn3C)CCCC4)C2)cc1F (stereo not drawn)	-1	7	-1	1
O=C(NNS(=O)(=O)c1ccccc1[N+](=O)[O-])c1cccc(Br)c1	51*	-9	-1	-2
COc1cccc(S(=O)(=O)N2CC[C@H]3[C@@H](CO)N(C)c4ccc(C#Cc5ccc(F)cc5)cc4[C@H]32)c1	nt	nt	nt	-13
C/C=C/c1ccc([C@@H]2[C@@H](CNC(=O)C3CCC3)N(C(=O)NCCC)[C@H]2CO)cc1	nt	nt	nt	-1
Cc1ccc(S(=O)(=O)NCCC(=O)NC(C)CCc2ccccc2)cc1 (stereo not drawn)	71*	-12	0	-1
OCCN1CCN(C(=S)c2ccc(Cl)c(Cl)c2)CC1	-1	nt	-1	66*
O=c1cnnc(N/N=C/c2ccccn2)[nH]1	2	-2	2	78*
Cc1cc(-n2c(=O)c(C#N)cc3c(=O)n4cccc(C)c4nc32)no1	-1	43*	-2	-9
CCOc1ccc(N2C(=O)CSC2=S)cc1	nt	-3	0	-5
C[C@@H]1CN([C@H](C)CO)C(=O)c2cc(NC(=O)NC3CCCCC3)ccc2O[C@@H](C)CCCCO[C@@H]1CN(C)CC1CCCCC1	nt	nt	nt	-7
N#C/C(C(N)=O)=c1/ccc2c(c1)N1C3=C(CCCC3)CC3CCCCC31N=2 (stereo not drawn)	nt	-5	nt	65*
Cc1ccccc1NC(=S)N(CCN(C)C)C(C)c1ccccn1 (stereo not drawn)	nt	-3	-1	35
CN(C)c1ccc(/C=C/c2ccc3ccccc3n2)cc1	100*	nt	-1	-12
NC(=O)c1cccc2ccccc12	4	5	-1	-3
O=C(OCC(=O)N1CCc2ccccc2C1)c1cccnc1Cl	71*	-2	21	-1
Nn1c(Cc2cccc3ccccc23)nnc1SCc1ccccc1	-3	-2	-2	0
CN(c1ccc(Cl)cc1)S(=O)(=O)c1nnc(NC(=O)c2ccco2)s1	-5	-3	-2	1
COc1ccc(OC)c(-c2oc3ccccc3c(=O)c2O)c1	-6	nt	-2	1
Cc1ccc(C(=O)CCC(=O)NC2CCCC(C)C2C)cc1 (stereo not drawn)	90*	nt	-2	-6
CCCN(CCC)Cc1c(C(=O)N/N=C/C(C)=C\c2ccco2)nnn1-c1nonc1N	66*	-8	0	0
O=C1O[C@@H](c2ccccc2)[C@@H](c2ccccc2)N2[C@@H](c3ccc(O)cc3)[C@]3(C(=O)Nc4ccc(C#CC5(O)CCCCCC5)cc43)[C@@H](C(=O)N3CCCCCCC3)[C@H]12	nt	nt	nt	-16
O=[N+]([O-])c1ccc(O)c2ncccc12	-1	-6	0	56*
CCCCN(CC)CCNC(=O)c1cn(CCOC)c(=O)c2c1c1ccccc1n2C	-2	-20	0	-1
COc1cccc(/C=C2\SC(=S)N(CCC(=O)NCCc3ccc(O)cc3)C2=O)c1	80*	-2	0	-4
